Measured values taken from ChEMBL document CHEMBL1135463 (J Med Chem, 2002).
Values after ≈ are worked out from the molar mass of the structure shown. Active and inactive are the calls of the source. The calls are words filed in the database; no cut-off is given here.

Experiments:
Neisseria gonorrhoeae = assay: The minimum inhibitory concentration (MIC) that inhibits all visible growth of the Neisseria gonorrhoeae (bacteria); assay type: functional
How it was run: (§1)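 Broth microdilution following NCCLS reference methods (M7-A4 for aerobic bacteria, the yeast broth dilution standard for fungi). MIC is the lowest compound concentration giving optically clear wells, with no visible growth of the test organism.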

P388 = assay: In vitro inhibition of P388 (murine leukemia) cell proliferation.; assay type: functional; details: Mus musculus, read-out: ED50 (the source's name)
[1] = In vitro growth inhibition of NCI-H460 (human non-small cell lung carcinoma) cell line.; assay type: functional
KM-20L2 = assay: In vitro growth inhibition of KM20L2 cell line.; assay type: functional; details: Homo sapiens
BXPC-3 = assay: In vitro growth inhibition of BXPC-3 (human pancreatic adenocarcinoma) cell line.; assay type: functional
SF-268 = assay: In vitro growth inhibition of central nervous system SF-268 cell line.; assay type: functional; details: Homo sapiens
DU-145 = assay: In vitro growth inhibition of DU-145 (human prostate carcinoma) cell line.; assay type: functional
MCF7 = assay: Cell growth inhibition of breast MCF-7 cells, expressed as 50% reduction in the net protein increase; assay type: functional; details: Homo sapiens
Candida albicans [2] = assay: The minimum inhibitory concentration (MIC) that inhibits all visible growth of the Candida albicans (fungus) at 64 ug/mL; NI is no inhibition; assay type: functional, organism-based; how it was run: as §1
Enterobacter cloacae = assay: The minimum inhibitory concentration (MIC) that inhibits all visible growth of the Enterobacter cloacae (bacteria) at 64 ug/mL; NI is no inhibition; assay type: functional, organism-based; how it was run: as §1
Escherichia coli = assay: The minimum inhibitory concentration (MIC) that inhibits all visible growth of the Escherichia coli (bacteria) at 64 ug/mL; NI is no inhibition; assay type: functional, organism-based; how it was run: as §1
Staphylococcus aureus [3] = assay: The minimum inhibitory concentration (MIC) that inhibits all visible growth of the Staphylococcus aureus (bacteria) at 64 ug/mL; NI is no inhibition; assay type: functional, organism-based; how it was run: as §1
Streptococcus pneumoniae = assay: The minimum inhibitory concentration (MIC) that inhibits all visible growth of the Streptococcus pneumoniae (bacteria); assay type: functional; how it was run: as §1
Micrococcus luteus [4] = assay: the minimum inhibitory concentration (MIC) that inhibits all visible growth of the Micrococcus luteus (bacteria) at 64 ug/mL; NI is no inhibition; assay type: functional, organism-based; how it was run: as §1
[5] = test system: Stenotrophomonas maltophilia; assay: The minimum inhibitory concentration (MIC) that inhibits all visible growth of the Stenotrophomonas maltophilia (bacteria) at 64 ug/mL; NI is no inhibition; assay type: functional, organism-based; how it was run: as §1
Enterococcus faecalis [6] = assay: the minimum inhibitory concentration (MIC) that inhibits all visible growth of the Enterococcus faecalis (bacteria) at 64 ug/mL; NI is no inhibition; assay type: functional, organism-based; how it was run: as §1
Cryptococcus neoformans [7] = assay: Minimum inhibitory concentration (MIC) that inhibits all visible growth of the Cryptococcus neoformans (fungus) at 64 ug/mL; NI is no inhibition; assay type: functional, organism-based; how it was run: as §1
Enterococcus faecalis [8] = assay: The minimum inhibitory concentration (MIC) that inhibits all visible growth of the Enterococcus faecalis (bacteria) at 64 ug/mL; NI is no inhibition; assay type: functional, organism-based; how it was run: as §1
Staphylococcus aureus [9] = assay: The minimum inhibitory concentration (MIC) that inhibits all visible growth of the Staphylococcus aureus (bacteria); assay type: functional; how it was run: as §1
Micrococcus luteus [10] = assay: the minimum inhibitory concentration (MIC) that inhibits all visible growth of the Micrococcus luteus (bacteria); assay type: functional; how it was run: as §1
Enterococcus faecalis [11] = assay: the minimum inhibitory concentration (MIC) that inhibits all visible growth of the Enterococcus faecalis (bacteria); assay type: functional; how it was run: as §1
Tubulin = Tubulin (Bos taurus, UniProt Q6B856+Q862L2+Q862F3); assay: Inhibition of tubulin polymerization reported as IC50; assay type: functional
Candida albicans [12] = assay: The minimum inhibitory concentration (MIC) that inhibits all visible growth of the Candida albicans (fungus); assay type: functional; how it was run: as §1
Cryptococcus neoformans [13] = assay: Minimum inhibitory concentration (MIC) that inhibits all visible growth of the Cryptococcus neoformans (fungus).; assay type: functional; how it was run: as §1
SF-268 (Homo sapiens) = assay: The concentration causing 50% reduction in the net protein increase (cell growth inhibition, GI50) against central nervous system (CNS) SF-268 cells

MIC (Neisseria gonorrhoeae) | EC50 (P388) | GI50 (BXPC-3) | GI50 (DU-145) | GI50 (MCF7) | MIC (Streptococcus pneumoniae) | Structure (SMILES) | GI50 [1] | GI50 (KM-20L2) | GI50 (SF-268) | further results
4 µg/mL (≈ 15.4 µM) | > 10 µg/mL | 1.3 µg/mL (≈ 4.99 µM) | 5.8 µg/mL (≈ 22.3 µM) | 2 µg/mL (≈ 7.68 µM) | 16 µg/mL (≈ 61.5 µM) | COc1cc(OC)cc(C(O)c2ccc(O)cc2)c1 (stereo not given) | 2.3 µg/mL (≈ 8.84 µM) | 5.3 µg/mL (≈ 20.4 µM) | 0.65 µg/mL (≈ 2.5 µM) | MIC (Candida albicans [2]): inactive; MIC (Enterobacter cloacae): inactive; MIC (Escherichia coli): inactive; MIC (Staphylococcus aureus [3]): inactive; MIC (Micrococcus luteus [4]): inactive; MIC [5]: inactive; MIC (Enterococcus faecalis [6]): inactive; MIC (Cryptococcus neoformans [7]): inactive; MIC (Enterococcus faecalis [8]): inactive
8 µg/mL (≈ 31.2 µM) | 2.95 µg/mL (≈ 11.5 µM) | 12.6 µg/mL (≈ 49.2 µM) | 2.3 µg/mL (≈ 8.97 µM) | 3 µg/mL (≈ 11.7 µM) | 16 µg/mL (≈ 62.4 µM) | COc1cc(/C=C\c2ccc(O)cc2)cc(OC)c1 | 2.8 µg/mL (≈ 10.9 µM) | 11.9 µg/mL (≈ 46.4 µM) | 2.2 µg/mL (≈ 8.58 µM) | MIC (Staphylococcus aureus [9]): 32 µg/mL (≈ 125 µM); MIC (Micrococcus luteus [10]): 8 µg/mL (≈ 31.2 µM); MIC (Enterococcus faecalis [11]): 32 µg/mL (≈ 125 µM); IC50 (Tubulin): 29 µM; MIC (Candida albicans [12]): 64 µg/mL (≈ 250 µM); MIC (Cryptococcus neoformans [13]): 16 µg/mL (≈ 62.4 µM)
– | 4.87 µg/mL (≈ 19 µM) | 6.5 µg/mL (≈ 25.4 µM) | 2.7 µg/mL (≈ 10.5 µM) | 2.3 µg/mL (≈ 8.97 µM) | – | COc1cc(/C=C/c2ccc(O)cc2)cc(OC)c1 [PTEROSTILBENE] | 2.7 µg/mL (≈ 10.5 µM) | 3.4 µg/mL (≈ 13.3 µM) | – | GI50 (SF-268 (Homo sapiens)): 4.3 µg/mL (≈ 16.8 µM)

Structure (SMILES) | MIC (Neisseria gonorrhoeae) | EC50 (P388) | GI50 (BXPC-3) | GI50 (DU-145) | GI50 (MCF7) | MIC (Streptococcus pneumoniae) | GI50 [1] | GI50 (KM-20L2) | GI50 (SF-268) | further results
COc1ccc(/C=C\c2cc(O)cc(O)c2)cc1 | 16 µg/mL (≈ 66 µM) | 2.75 µg/mL (≈ 11.4 µM) | 14.1 µg/mL (≈ 58.2 µM) | 10.6 µg/mL (≈ 43.8 µM) | 12.7 µg/mL (≈ 52.4 µM) | – | 6.4 µg/mL (≈ 26.4 µM) | 17.7 µg/mL (≈ 73.1 µM) | 15.6 µg/mL (≈ 64.4 µM) | –
COc1ccc(/C=C\c2cc(O)cc(OC)c2)cc1 | – | 3.82 µg/mL (≈ 14.9 µM) | – | – | – | – | 0.72 µg/mL (≈ 2.81 µM) | – | – | –
